# Measurements from ChEMBL document CHEMBL4513216, “Probing the Open Global Health Chemical Diversity Library for Multistage-Active Starting Points for Next-Generation Antimalarials” (ACS Infect Dis, 2020).
# Assay: Toxicity liver stage against HepG2, at 10uM
# Assay type: cell-based
# Set-up: test concentration 10 uM, cell line HepG2-A16-CD81EGFP
# Details: human, HepG2-A16-CD81EGFP cells; read-out: INHIBITION
# How it was run: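 Uninfected HepG2-A16-CD81EGFP cells, 3 × 10^3 per well, 1536-well, plated on prespotted compound at 10 μM final, parasite-free screening media added to match infected plates; puromycin 10 μM positive, DMSO 0.5% negative; run in parallel with 48 h PbLuc assay at 37 °C, 5% CO2; viability by CellTiter-Glo luminescence, normalized to controls.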
compound,measurement,value
c1cc(CN2CCOC[C@H]2c2nc(-c3ccncc3)c[nH]2)ccn1,cytotoxicity at 10 µM,-2.65%
CCNC(=O)N1C[C@@H]2OCC(=O)N(CC3CC3)[C@@H]2C1,cytotoxicity at 10 µM,0.434%
CCCSc1ncccc1C(=O)NCc1ccc(S(N)(=O)=O)cc1,cytotoxicity at 10 µM,6.02%
O=C(CCc1nc2cc(Br)cnc2[nH]1)NCCCn1ccnc1,cytotoxicity at 10 µM,0.905%
CC(C)n1cc(C(=O)NCCCn2ccnc2)c2n[nH]c(=O)c-2c1,cytotoxicity at 10 µM,-4.17%
Cc1nn(C)c(C)c1S(=O)(=O)NCC1CCN(c2ccccn2)CC1,cytotoxicity at 10 µM,6.5%
Cn1cc(C(=O)Nc2ccc3c(c2)CN(C(=O)C2CC2)CC3)nn1,cytotoxicity at 10 µM,4.59%
C[C@H]1C[C@H]2CN(S(=O)(=O)c3ccc(F)cc3)CC[C@H]2O1,cytotoxicity at 10 µM,1.79%
c1cnc(N2CCCn3c(nnc3Cn3cccn3)C2)nc1,cytotoxicity at 10 µM,-1.58%
CC(C)NC(=O)N1CCC(c2nnc3ccc(C(=O)N(C)C)cn23)C1 (stereo unspecified),cytotoxicity at 10 µM,8.79%
COCC1c2nnn(CC3CC3)c2CCN1C(=O)N1CCCC1 (stereo unspecified),cytotoxicity at 10 µM,-131%
CCOCC(=O)N1Cc2nccn2CC(CN(C)C)C1 (stereo unspecified),cytotoxicity at 10 µM,-124%
CNc1oc(-c2ccc(OC)c(S(=O)(=O)N3CCCC3)c2)nc1C#N,cytotoxicity at 10 µM,3.33%
O=C(COCC(=O)N(c1ccccc1)c1ccccc1)N1CCCC1,cytotoxicity at 10 µM,10.9%
CCCn1nc(C)c2c(C(F)F)cc(=O)n(CC(=O)O)c21,cytotoxicity at 10 µM,1.76%
Cc1nc(NC2CC(C)(C)NC(C)(C)C2)c2c(n1)c(C)nn2C,cytotoxicity at 10 µM,-11.5%
CNC(=O)c1sc2ncccc2c1C1CCN(C(=O)CCOC)C1 (stereo unspecified),cytotoxicity at 10 µM,6.42%
CNc1ccc(C2CN(c3nc(C)cc(C)n3)CCO2)nc1 (stereo unspecified),cytotoxicity at 10 µM,0.575%
CCC(=O)N1CCc2c(O)nc(C3CCCCN3C(=O)C3CC3)nc2C1 (stereo unspecified),cytotoxicity at 10 µM,3.3%
CCn1cc(S(=O)(=O)N2CCCCCC2c2cc(C)no2)cn1 (stereo unspecified),cytotoxicity at 10 µM,8.24%
CNc1nccc(C2CCCCN2Cc2cnn3cccnc23)n1 (stereo unspecified),cytotoxicity at 10 µM,0.247%
Cc1nccc(N2CCCC(C)(c3[nH]ncc3C(N)=O)C2)n1 (stereo unspecified),cytotoxicity at 10 µM,1.86%
Cc1cccc(C2CCCN2S(=O)(=O)N(C)C)n1 (stereo unspecified),cytotoxicity at 10 µM,-5.5%
CC(=O)NC[C@]1(O)CCN(C(=O)c2ccc(C)c(F)c2)C[C@H]1O,cytotoxicity at 10 µM,-2.78%
COc1ccnc(N(C)Cc2c(C)noc2C)n1,cytotoxicity at 10 µM,-3.84%
CC(NC(=O)Nc1ccc(-c2csnn2)cc1)C(=O)NC(C)(C)C (stereo unspecified),cytotoxicity at 10 µM,9.11%
CCN1CCN(C(=O)c2cc(F)cc3nc(C)c(C)nc23)CC1,cytotoxicity at 10 µM,-2.25%
FC(F)(F)CCN(Cc1ccon1)C1CCCC1,cytotoxicity at 10 µM,1.87%
CN(CC(=O)NCCc1cc2ccccc2o1)S(C)(=O)=O,cytotoxicity at 10 µM,6.56%
CCOC(=O)C1(NC(=O)CCNc2cc(C)ccc2OC)CCCCC1,cytotoxicity at 10 µM,6.47%
CN(Cc1nc(C(F)(F)F)cs1)C(=O)CCc1cccnc1,cytotoxicity at 10 µM,9.75%
Cn1c(CCCNC(=O)Nc2cn[nH]c2)nc2ccccc21,cytotoxicity at 10 µM,21.9%
CCn1c(C)cc(C(=O)N2CCC(NC(=O)c3cc(C)no3)CC2)c1C,cytotoxicity at 10 µM,-1.1%
CN(C)C(=O)c1cccc(CCNc2ccccc2S(C)(=O)=O)c1,cytotoxicity at 10 µM,11.5%
CC1CCC(NC(=O)CNC2(c3cccc(Br)c3)CCOCC2)CC1 (stereo unspecified),cytotoxicity at 10 µM,2.94%
N#Cc1cccnc1N1CCC(OCCc2ccccc2)CC1,cytotoxicity at 10 µM,-11%
CC(NC(=O)Nc1ccc(S(C)(=O)=O)cc1)c1ccc2c(c1)CC(=O)N2 (stereo unspecified),cytotoxicity at 10 µM,0.0793%
CC(C)(C)NC(=O)CN1CCCN(Cc2ccc(C#N)cc2)CC1,cytotoxicity at 10 µM,-4.78%
Cc1ccccc1-c1noc(CN2CCC(c3ccn[nH]3)CC2)n1,cytotoxicity at 10 µM,1.98%
CC(C)C(C(=O)N1CCN(Cc2cscn2)CC1)n1cncn1 (stereo unspecified),cytotoxicity at 10 µM,7.89%
O=C(c1ncoc1C1CCCO1)N1CCC2(CCCCC2)CC1 (stereo unspecified),cytotoxicity at 10 µM,-7%
CNC(=O)c1ccc(=O)n(Cc2csc(C(C)(C)C)n2)c1,cytotoxicity at 10 µM,6.8%
Cc1cc(C(=O)N2CCC(NC(=O)c3cccnc3)CC2)c(C)o1,cytotoxicity at 10 µM,-2.44%
O=C(c1nc(=O)[nH][nH]1)N1CCC2(CCCCC2)C1,cytotoxicity at 10 µM,11.4%
CC(C)Cc1nc(COc2ccc(N(C)C(N)=O)cc2)no1,cytotoxicity at 10 µM,30.5%
O=S(=O)(N1CCCCC1)N1CCOC2(CCCC2)C1,cytotoxicity at 10 µM,-3.73%
CCCC(C)(C)NC(=O)c1cnc(CC)s1,cytotoxicity at 10 µM,10.2%
N#Cc1ccc(S(=O)(=O)Nc2ccccc2C#N)cn1,cytotoxicity at 10 µM,-2.93%
CC(C)OCCC(=O)N(C)c1ccc(F)c(Cl)c1,cytotoxicity at 10 µM,-4.62%
CC/C=C(/C)C(=O)NS(=O)(=O)c1ccc(C#N)cc1C(F)(F)F,cytotoxicity at 10 µM,11.8%
CC(C)c1csc(C2CCCN(C(=O)c3ccc(=O)n(C)n3)C2)n1 (stereo unspecified),cytotoxicity at 10 µM,9.24%
CCn1c(C)nnc1CN(C)C1CCN(Cc2cnc(C)cn2)C1 (stereo unspecified),cytotoxicity at 10 µM,14.6%
COc1ccc(NC(=O)NC(C)c2nc[nH]n2)cc1 (stereo unspecified),cytotoxicity at 10 µM,-7.71%
CSC(C)(C)CNC(=O)NCCC1CCN(C)CC1,cytotoxicity at 10 µM,22.3%
CN1CCCC(CNC(=O)N2CCN(Cc3ccon3)CC2)C1 (stereo unspecified),cytotoxicity at 10 µM,15.5%
CC(=O)N1CCC(C(=O)NCCN2CCC(C)CC2)CC1,cytotoxicity at 10 µM,12.8%
O=C(Cc1ccccn1)N1C[C@H]2CCC[C@@]2(COc2ccccn2)C1,cytotoxicity at 10 µM,1.86%
CCn1ncc2[nH]c(-c3cc4c(cc3OC)OCO4)nc21,cytotoxicity at 10 µM,-2.99%
O=C(NCCN1CCCCC1CO)c1cc(-c2ccccc2)on1 (stereo unspecified),cytotoxicity at 10 µM,-5.53%
CN(CC1CCOC1)S(=O)(=O)c1cccc(C(=O)N2CCCCCC2)c1 (stereo unspecified),cytotoxicity at 10 µM,-0.825%
CCC1CCN(CCn2cnc3c(C)csc3c2=O)CC1,cytotoxicity at 10 µM,-6.94%
Cc1cc(C(=O)NCc2csc(N(C)C)n2)c2ccc(C)c(C)c2n1,cytotoxicity at 10 µM,-0.724%
Cc1cc(C2CCC2)nc(NCC(C)(C)CO)n1,cytotoxicity at 10 µM,-2.56%
Cc1nn(CC(=O)N(C)Cc2nncn2C(C)C)c(=O)c2ccccc12,cytotoxicity at 10 µM,3.1%
COc1ccccc1OC1CCN(C(=O)c2c[nH]c(=O)[nH]c2=O)CC1,cytotoxicity at 10 µM,8.45%
Cc1cccnc1CC(C)NC1CCSCC1 (stereo unspecified),cytotoxicity at 10 µM,2.28%
CCN1CCN(Cc2nc(Cc3ccccc3)n[nH]2)CC1,cytotoxicity at 10 µM,-9.34%
CCN(Cc1noc(CC(C)C)n1)Cc1cc2ccc(F)cc2[nH]c1=O,cytotoxicity at 10 µM,3.34%
Cc1ccc(C(=O)O)c(N2Cc3cnc(C(C)(C)C)nc3C2)n1,cytotoxicity at 10 µM,5.67%
CN(CCCc1cnn(C)c1)C(=O)C1CCC(=O)N(C2CCCC2)C1 (stereo unspecified),cytotoxicity at 10 µM,5.89%
CN(C)CCNc1cc(-c2ncccc2Cl)c2cc[nH]c2n1,cytotoxicity at 10 µM,8.45%
COCCCn1c(CN2CCCCO2)cnc1S(=O)(=O)C1CCCC1,cytotoxicity at 10 µM,4.24%
COc1ccc(CN(C)c2nccc(-c3cn(C)nc3C)n2)cc1,cytotoxicity at 10 µM,13.6%
Cc1nc(O)cc(CCNC(=O)C2CC(=O)N(CC(C)C)C2)n1 (stereo unspecified),cytotoxicity at 10 µM,-8.11%
Cc1nc(N)sc1C(=O)N1CCCC(c2nccn2CCCN(C)C)C1 (stereo unspecified),cytotoxicity at 10 µM,-6.82%
c1ncn(CC2CN(Cc3nc(C4CC4)no3)CCO2)n1 (stereo unspecified),cytotoxicity at 10 µM,-8.45%
CC(NC(=O)NCCCN1CCCC1=O)c1nncn1C (stereo unspecified),cytotoxicity at 10 µM,-3.08%
COc1cccc(-c2noc(CN3CCOCC3C)n2)c1 (stereo unspecified),cytotoxicity at 10 µM,-11.7%
c1cncc(-c2noc(CNCC3CCCN3c3cccnn3)n2)c1 (stereo unspecified),cytotoxicity at 10 µM,-4.6%
Cc1csc(CCNC(=O)NC(C)Cn2cccn2)n1 (stereo unspecified),cytotoxicity at 10 µM,-18%
O=C(Cc1cccnc1)N1CCCC(n2cncn2)C1 (stereo unspecified),cytotoxicity at 10 µM,-13.1%
OC(CN1CCC(c2ccn[nH]2)CC1)c1ccc(F)cc1F (stereo unspecified),cytotoxicity at 10 µM,-17.9%
Cc1nccn1CC1CCCN1S(=O)(=O)Cc1cccc(F)c1 (stereo unspecified),cytotoxicity at 10 µM,-15.8%
O=C(Nc1cccnc1N1CCCC1)C1CCS(=O)(=O)C1 (stereo unspecified),cytotoxicity at 10 µM,-13.1%
CN(CCC(=O)N1CCc2sccc2C1)Cc1ccc2c(c1)OCCO2,cytotoxicity at 10 µM,-14.8%
Cc1cnn(CC2CN(CC(=O)N(C)Cc3cnn(C)c3)CCO2)c1 (stereo unspecified),cytotoxicity at 10 µM,-18.4%
Cn1nc2c(cc1=O)CN(Cc1nc(-c3ccsc3)no1)CC2,cytotoxicity at 10 µM,-2.21%
O=C(NCCCN1CCc2ccccc2C1)c1ccccc1Cl,cytotoxicity at 10 µM,-13%
Cc1cn2c(n1)CCC(NC(=O)c1oc(Br)cc1C)C2 (stereo unspecified),cytotoxicity at 10 µM,-20.8%
COCc1ccc(C(=O)N2CCN(CC(C)O)CC2)cc1 (stereo unspecified),cytotoxicity at 10 µM,0.0264%
CC(C)C(NC(N)=O)C(=O)NCc1ccc(N2CCCC2)nc1 (stereo unspecified),cytotoxicity at 10 µM,-16.9%
Cc1cccc(NC(=O)Cn2nc3ccccn3c2=O)c1C,cytotoxicity at 10 µM,-13.4%
Cc1ccccc1OCC(=O)N1CCN(C2CCOC2=O)CC1 (stereo unspecified),cytotoxicity at 10 µM,-19.3%
Cc1cnn(CCC(=O)N2CCCC(c3nc(C)c(C)s3)C2)c1 (stereo unspecified),cytotoxicity at 10 µM,-19.2%
Cc1cc(C)n(C2CCCN(C(=O)c3c(C)noc3C)C2)n1 (stereo unspecified),cytotoxicity at 10 µM,-6.41%
NC(=O)C1CCN(CCc2ccc(NC(=O)C3CCC3)cc2)CC1,cytotoxicity at 10 µM,-3.86%
Cc1nn(C)c(Cl)c1C1CCCN1CCc1ccccn1 (stereo unspecified),cytotoxicity at 10 µM,4.6%
O=C(c1cccc(CN2CCCC2)c1)N1CCCC(n2cncn2)C1 (stereo unspecified),cytotoxicity at 10 µM,-11.9%
Cc1ccc(N2CCCC(NCc3ccncc3)C2)nn1 (stereo unspecified),cytotoxicity at 10 µM,2.55%
CN1CCc2onc(Cn3cccc3)c2C1,cytotoxicity at 10 µM,7.25%
CCS(=O)(=O)N1CCOC2(CCCN(c3cnccn3)C2)C1 (stereo unspecified),cytotoxicity at 10 µM,2.66%
CCN1CCOCC12CCN(C(=O)C1CCCC1)CC2,cytotoxicity at 10 µM,-0.272%
O=C([C@@H]1CC[C@@H]2[C@@H](CCN2Cc2cccc(F)c2)O1)N1CCCCO1,cytotoxicity at 10 µM,-6.71%
CS(=O)(=O)N1C[C@H](C(=O)Nc2cccnc2)[C@@H]2CCO[C@@H]2C1,cytotoxicity at 10 µM,-104%
CC(C)N1CCN(c2ccc3ccc(C(=O)NC4CCCC4)cn23)CC1,cytotoxicity at 10 µM,1.26%
CN(C)C(=O)C1OC2(CCNCC2)c2ccccc21 (stereo unspecified),cytotoxicity at 10 µM,0.37%
COc1ccc(CN2CCN(C(C)=O)CC3(CC(=O)N(C)C3)C2)cc1 (stereo unspecified),cytotoxicity at 10 µM,9.74%
Nc1ncc(-c2csc(NC(=O)C[C@H]3COCCN3)n2)cn1,cytotoxicity at 10 µM,-2.83%
CC(C)OCc1ncn2c1CN(Cc1cnn(C)c1)CCC2,cytotoxicity at 10 µM,6.13%
COc1cccc(C2c3c(n[nH]c3C)N=C3COC(=O)C32)c1OC (stereo unspecified),cytotoxicity at 10 µM,-5.34%
O=C(CC1[C@H]2CN(Cc3ccc(F)cc3)C[C@@H]12)N1CCCC1 (stereo partly specified),cytotoxicity at 10 µM,-0.744%
